OX1R antag-1 = antagonists of human orexin 1 receptor (OX1R); O43613; OX1R-expressing cells, FRET antagonist read-out; inhibition, % at 6.6 µM; 330,000 tested, 1.8% active; AID 485270; in the data active = inhibition mostly above about 38%, no sharp cut-off; inactive = mostly below about 40%;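 note: 0% = agonist challenge alone and 100% = reference antagonist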
Target sequence (O43613 whole entry, looked up): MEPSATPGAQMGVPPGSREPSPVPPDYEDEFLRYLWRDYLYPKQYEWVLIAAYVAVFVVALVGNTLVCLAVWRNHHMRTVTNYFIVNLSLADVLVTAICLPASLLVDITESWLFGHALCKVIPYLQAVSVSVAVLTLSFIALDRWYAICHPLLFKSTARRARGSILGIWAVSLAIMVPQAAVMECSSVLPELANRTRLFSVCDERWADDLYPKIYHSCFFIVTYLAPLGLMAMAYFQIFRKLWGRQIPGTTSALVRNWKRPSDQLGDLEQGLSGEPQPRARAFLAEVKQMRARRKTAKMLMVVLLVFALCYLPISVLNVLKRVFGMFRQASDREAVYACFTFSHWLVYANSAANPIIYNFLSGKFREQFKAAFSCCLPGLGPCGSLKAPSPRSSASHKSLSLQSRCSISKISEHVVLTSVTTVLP
OX1R antag-2 = human HCRTR1 antagonism; CHO/OX1R cells, Fluo-8 calcium fluorescence, orexin A; inhibition, % at 5 µM; AID 434989; 330,000 tested, 0.43% active;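 active = inhibition above its plate's threshold, mean inhibition of all tested compounds on the plate plus 3 SD, cut at about 37% in these data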;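 note: 0% = orexin A challenge wells and 100% = SB-334867-A antagonist wells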
CHO parental Ca = counter-screen: ATP calcium response change in parental CHO cells; parental CHO-K1, ATP-induced calcium, Fluo-8 fluorescence; inhibition, % at 5.6 µM; 330,000 tested, 0.63% active; AID 463079;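 active = inhibition above that plate's mean sample inhibition plus 3 SD, cut at about 26% in these data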;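 note: 0% = ATP-challenged DMSO wells and 100% = DMSO wells without ATP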
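Measured by: calcium-sensitive Fluo-8 fluorescence / Test system: CHO parental line / Controls: ATP-challenged DMSO wells low, unchallenged DMSO wells high / Measure: % inhibition / Compound: single nominal dose of 5.6 µM per compound / Replicates: single well per compound, no replicates / Reagent: ATP as calcium-mobilizing challenge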
CHO-K1 Ca ag = M1 agonist counterscreen hit in parental CHO-K1 cells; Fluo-8 calcium fluorescence; scaled to maximal ATP response, vehicle zero; activation, % at 3 µM; 360,000 tested, 0.48% active; AID 602248; in the data active = activation above about 15%;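 note: untransfected CHO-K1 host cells lacking M1 receptor as counterscreen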
CHO-K1 Ca antag = counter-screen for M1 antagonists: effect in parental CHO-K1 cells; ATP-induced calcium, Fluo-8 fluorescence; inhibition, % at 3 µM; 360,000 tested, 0.6% active; AID 602250;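 active = inhibition above a per-plate cutoff, the plate's mean sample inhibition plus 3 SD, cut at about 24% in these data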;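 note: 0% = DMSO plus EC80 ATP and 100% = DMSO alone without ATP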
M1 PAM parental = nonselective activator or artifact in parental CHO-K1 calcium assay | activation, % at 3 µM | ATP EC20, Fluo-8 calcium fluorescence; 0% at ATP EC20, 100% at ATP max | 360,000 tested, 0.02% active;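 active = activation above the run cutoff, the mean activation of all test compounds plus 3 SD, cut at about 40% in these data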;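 note: peak over basal fluorescence ratio in a 140 s read after ATP addition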
OX1R HTRF conf = confirmation of human orexin 1 receptor antagonists, HTRF format; shares compounds with OX1R antag-1; OX1R-expressing cells, HTRF antagonist assay; inhibition, % at 6.6 µM; 1,800 tested, 49% active; AID 492964; in the data active = inhibition above about 55%;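 note: CHO cells expressing OX1R stimulated with orexin A at about EC80; 0% = agonist challenge alone and 100% = reference antagonist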
CHO-K1 HTRF cnt = counter-screen for OX1R antagonists: effect in parental CHO-K1 cells; HTRF counterscreen; shares compounds with OX1R antag-1; 1,800 tested, 48% active; inhibition, % at 6.6 µM; in the data active = inhibition above about 17%;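 note: 0% = agonist challenge with vehicle and 100% = vehicle alone without agonist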
* hit, by the source's call; nt = no result shown. An excerpt weighted towards active compounds, which were near 2.9% of everything screened.

SMILES | OX1R antag-1 | OX1R antag-2 | CHO parental Ca | CHO-K1 Ca ag | CHO-K1 Ca antag | M1 PAM parental | OX1R HTRF conf | CHO-K1 HTRF cnt
COc1ccccc1C(=O)NC1CCSc2ccccc21 (stereo not drawn) | 80* | -13 | -19 | 0 | -10 | 25 | 66* | -8
Cc1nccn1CCCNC(=O)CC1C(=O)NCCN1Cc1ccc(F)cc1Cl (stereo not drawn) | 12 | -4 | -7 | 1 | -7 | 24 | nt | nt
CCN(CC)c1ccc(N=Nc2nn(C)c(C)c2[N+](=O)[O-])cc1 | 88* | -27 | -15 | 1 | -2 | 14 | 43 | 29*
COCC(C)NC(=O)c1cccc([N+](=O)[O-])c1 (stereo not drawn) | 127* | 2 | -1 | 0 | -8 | 0 | 19 | 19*
C[C@]12c3[nH]c4ccc(Cl)cc4c3CCN1C(=O)[C@@H](CC(=O)NCCc1ccccn1)C[C@@H]2C(=O)N1CCCCC1 | 12 | -48 | -40 | 0 | -1 | 7 | nt | nt
Cc1ccsc1C(=O)Nc1ccc(O)c(-c2nc3ccccc3s2)c1 | 81* | -6 | 0 | 0 | -1 | -3 | 73* | 2
CCN(CC(=O)Nc1c(F)cccc1F)C(=O)Cn1c(=O)cnc2ccccc21 | 4 | -22 | -15 | 0 | -8 | -3 | nt | nt
CC(C)OC(=O)N(C)C[C@@H]1OCc2cnnn2CCCC(=O)N([C@@H](C)CO)C[C@H]1C | nt | nt | nt | 1 | -1 | 15 | nt | nt
CC(=O)N1CCN(c2ccc([N+](=O)[O-])cc2C#N)CC1 | 100* | 4 | 4 | 0 | -8 | 20 | 38 | 47*
CCOc1ccc(OCCCC(=O)NCCc2ccc(OC)cc2)cc1 | 1 | -4 | -5 | 0 | -4 | -6 | nt | nt
Cc1cc(=O)oc2cc(Oc3ccc([N+](=O)[O-])cc3[N+](=O)[O-])ccc12 | 89* | -11 | -2 | 7 | 8 | 19 | 59* | 71*
CCOC(=O)Cn1cnc2c(nnn2-c2ccc(F)cc2)c1=O | 4 | -18 | -2 | 1 | 4 | 24 | nt | nt
N#Cc1ncc(-c2ccc3c(c2)OCCOCCOCCOCCO3)nc1C#N | 117* | -5 | -8 | 0 | -4 | 4 | 55* | 54*
CC(=O)NC1=C(Nc2ccc(N(C)C)cc2)C(=O)c2ccccc2C1=O | 120* | -13 | -10 | 0 | -10 | 0 | 66* | 92*
COCCn1c(Cc2ccccc2)nnc1SCC(=O)N1CCCC1=O | -1 | -14 | -15 | 0 | -7 | 9 | nt | nt
COC(=O)[C@H](CC(C)C)NC(=O)Nc1ccc(S(N)(=O)=O)cc1 | 10 | -15 | -5 | 1 | -3 | -17 | nt | nt
Cc1sc2ncnc(SCC(=O)Nc3ccc(S(=O)(=O)N4CCOCC4)cc3)c2c1C | 0 | -22 | -23 | 1 | -15 | 13 | nt | nt
CN(CCCC(=O)NC1CC(C)(C)NC(C)(C)C1)S(=O)(=O)c1ccc([N+](=O)[O-])cc1 | 79* | -5 | -11 | 1 | -2 | 11 | 45 | 59*
O=C(CCS(=O)(=O)c1cccc2nsnc12)N1CCN(C(=O)c2ccco2)CC1 | 91* | -6 | 6 | 0 | -8 | 20 | 35 | 53*
CCN1CCN(CCCNC(=O)c2cc3cc4ccc(OC)cc4nc3o2)CC1 | 104* | -30 | -23 | 0 | -7 | 15 | 37 | 41*
O=C(NCc1ccco1)C1CCCN(S(=O)(=O)c2cccc3nsnc23)C1 (stereo not drawn) | 78* | -13 | 3 | 0 | -5 | -3 | 31 | 34*
CC1(C)OC(=O)C(=NNc2ccc(O)cc2)C(=O)O1 | 82* | -4 | 23 | 0 | 6 | 10 | 19 | 24*
COc1ccc(C(=O)/C=C2\Sc3ccccc3N2C)cc1 | 34 | -5 | -18 | 1 | -9 | 28 | nt | nt
Cc1c(=O)n(OCc2ccccc2)c2ccccc2[n+]1[O-] | 103* | -27 | -18 | 0 | -8 | 13 | 52 | 25*
CC(C)C(=O)NNC(=O)c1cc2sccc2s1 | 6 | -3 | 0 | 1 | -4 | 18 | nt | nt

Screening data from PubChem.
